Assay results from article PMC3010304 (Bioorganic & medicinal chemistry letters, 2010).

Tests used:
[1] = test system: MCF-7 (human breast cancer); test: MTT cytotoxicity assay, MCF-7; format: cell-based; details: 48 h
[2] = test system: A549 (human lung carcinoma); test: MTT cytotoxicity assay, A549; format: cell-based; details: 48 h
HIV-1IIIB = HIV-1IIIB infected C8166 cell lines; cited from earlier work
HIV-1NL4-3 = HIV-1NL4-3 replication inhibition assay in MT-4 lymphocytes; format: cell-based; details: HIV-1NL4-3 infected MT-4 cells
How it was run: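 MT-4 cells infected with HIV-1 NL4-3 variants at a multiplicity of infection of 0.01, in a microtiter-plate replication screen.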

[3] = biological target: T1, rabbit muscle glycogen phosphorylase a (RMGPa) (Oryctolagus cuniculus, UniProt P00489); test: Inhibition of rabbit muscle glycogen phosphorylase a; format: biochemical; details: for GP inhibitory potency relative to betulin (3): fold more potent than 3
T1 sequence (P00489 1-843): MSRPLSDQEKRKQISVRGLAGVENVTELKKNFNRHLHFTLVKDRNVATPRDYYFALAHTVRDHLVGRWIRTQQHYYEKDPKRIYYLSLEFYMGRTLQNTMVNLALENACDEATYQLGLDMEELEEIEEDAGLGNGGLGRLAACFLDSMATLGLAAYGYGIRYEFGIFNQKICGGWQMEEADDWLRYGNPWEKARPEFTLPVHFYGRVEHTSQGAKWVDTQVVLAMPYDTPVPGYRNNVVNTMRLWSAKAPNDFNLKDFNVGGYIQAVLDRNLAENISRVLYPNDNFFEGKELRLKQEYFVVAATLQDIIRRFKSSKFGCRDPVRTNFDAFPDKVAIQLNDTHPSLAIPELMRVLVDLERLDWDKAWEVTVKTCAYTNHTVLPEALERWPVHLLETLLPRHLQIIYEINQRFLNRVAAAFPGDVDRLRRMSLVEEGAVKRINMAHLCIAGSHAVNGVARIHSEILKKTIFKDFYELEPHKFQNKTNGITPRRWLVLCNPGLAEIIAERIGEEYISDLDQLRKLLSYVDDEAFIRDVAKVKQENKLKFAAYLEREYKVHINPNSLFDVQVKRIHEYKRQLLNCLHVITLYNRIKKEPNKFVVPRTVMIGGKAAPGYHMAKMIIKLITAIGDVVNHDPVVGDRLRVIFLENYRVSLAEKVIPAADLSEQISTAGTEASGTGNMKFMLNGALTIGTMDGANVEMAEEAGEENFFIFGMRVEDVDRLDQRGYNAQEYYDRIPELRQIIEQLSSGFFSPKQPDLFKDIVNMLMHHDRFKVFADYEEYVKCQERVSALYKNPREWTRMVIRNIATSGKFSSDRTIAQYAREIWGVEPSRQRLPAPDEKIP

[4] = test system: PC3 (human prostate cancer); test: MTT cytotoxicity assay, PC3; format: cell-based; details: 48 h, means of three experiments, NA = no activity

In the case of `C=C(C)[C@@H]1CC[C@]2(C(=O)O)CC[C@]3(C)[C@H](CC[C@@H]4[C@@]5(C)[C@H](C(=O)O)[C@H](O)C(C)(C)[C@@H]5CC[C@]43C)[C@@H]12` [Compound 1, Epiceanothic acid], the “decrease of cytotoxic activity against MCF-7 compared with 12” value [1] is listed as “more than 20 fold”, the “decrease of cytotoxic activity against A549 compared with 12” value [2] is listed as “more than 20 fold” and the “EC50, anti-HIV-1 replication activity” value (HIV-1IIIB) is listed as < 0.064 µg/mL.
With `C=C(C)[C@@H]1CC[C@]2(C(=O)O)CC[C@]3(C)[C@H](CC[C@@H]4[C@@]5(C)[C@@H](C(=O)O)[C@H](O)C(C)(C)[C@@H]5CC[C@]43C)[C@@H]12` [Compound 2a, ceanothic acid] the “anti-HIV-1 activity (result in words)” value (HIV-1NL4-3) was “no anti-HIV-1 activity”.
For `C=C(C)[C@@H]1CC[C@]2(CO)CC[C@]3(C)[C@H](CC[C@@H]4[C@@]5(C)CC[C@H](O)C(C)(C)[C@@H]5CC[C@]43C)[C@@H]12` [Compound 3, betulin], the “anti-HIV-1 activity (result in words)” value (HIV-1NL4-3) was “did not exhibit significant antiviral activity”.
For `C=C(C)[C@@H]1CC[C@]2(COC(c3ccccc3)(c3ccccc3)c3ccccc3)CC[C@]3(C)[C@H](CC[C@@H]4[C@@](C)(CC(=O)O)[C@H](C(C)(C)C(=O)O)CC[C@]43C)[C@@H]12` [Compound 5], the “GP inhibitory potency relative to betulin (3)” value [3] was ~200 fold and the “GP inhibitory potency relative to compound 6” value ([3]; fold more potent than 6) was 14 fold.
In the case of `C=C(C)[C@@H]1CC[C@]2(COC(c3ccccc3)(c3ccccc3)c3ccccc3)CC[C@]3(C)[C@H](CC[C@@H]4[C@@](C)(CC(=O)OC)[C@H](C(C)(C)C(=O)OC)CC[C@]43C)[C@@H]12` [Compound 6], the “GP inhibitory potency relative to betulin (3)” value [3] is reported as 14 fold.
With `C=C(C)[C@@H]1CC[C@]2(COC(c3ccccc3)(c3ccccc3)c3ccccc3)CC[C@]3(C)[C@H](CC[C@@H]4[C@@]5(C)[C@H](C(=O)OC)[C@H](O)C(C)(C)[C@@H]5CC[C@]43C)[C@@H]12` [Compound 8] the “IC50 ±SD, cytotoxic activity, PC3” value [4] was “inactive”.
For `C=C(C)[C@@H]1CC[C@]2(COC(c3ccccc3)(c3ccccc3)c3ccccc3)CC[C@]3(C)[C@H](CC[C@@H]4[C@@]5(C)[C@H](C(=O)OC)[C@H](OC(C)=O)C(C)(C)[C@@H]5CC[C@]43C)[C@@H]12` [Compound 9], the “IC50 ±SD, cytotoxic activity, PC3” value [4] was “inactive”.
